Experimental data as given in ChEMBL document CHEMBL5625176, “Immunosuppressive effects of new thiophene-based KV1.3 inhibitors” (Eur J Med Chem, 2023).
Values after ≈ are worked out from the molar mass of the structure shown. Active and inactive are the calls of the source. The rule behind the calls is not given here.

Assays:
[1] = molecular target: T1, Potassium voltage-gated channel subfamily A member 3 (Homo sapiens, UniProt P22001); assay: Inhibition of Kv1.3 (unknown origin) expressed in human PBMC derived PHA-activated T-lymphocyte cells assessed as reduction in total outward potassium current at 5 uM by patch clamp electrophysiology method; format: cell-based
Procedure, shortened: (§1)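 Whole-cell recording on PBMC stimulated 5 days with PHA-L (240 ng/mL); about 90% of cells CD3⁺. Large cells chosen; cells with currents ≤500–600 pA discarded. Bath in mM: 130 NaCl, 5 KCl, 2 CaCl₂, 2 MgCl₂, 10 HEPES, 5 glucose, pH 7.4; pipette KF-based with 11 EGTA, pH 7.2. Leak-subtracted two-step outward K⁺ current. Single concentration 5 μM, or 0.05 nM–50 μM for curves; peak normalized to control.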

[2] = molecular target: T1, Potassium voltage-gated channel subfamily A member 3; assay: Inhibition of human Kv1.3 expressed in Xenopus laevis Oocyte cells at 10 uM by manual patch clamp method relative to control; format: cell-based
Procedure, shortened: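 Human Kv1.3 cRNA injected into defolliculated Xenopus oocytes. Two-electrode voltage clamp 1–4 days later at 18–22 °C in ND96 (pH 7.5). Currents evoked by 1 s depolarizations, with inhibition read at the 0 mV step. Compounds from DMSO stock at ≤0.5% DMSO, either single 10 μM or rising concentrations fitted with the Hill equation for IC50.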

[3] = Thermodynamic solubility of the compound at pH 7.4 incubated for 24 hrs under shaking condition by HPLC analysis; format: physicochemical; conditions: buffer, read-out: Therm_solubility
Procedure, shortened: (§2)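 Supernatant diluted 1:2 or 1:10 in 0.1% TFA/MeCN 1:1 and quantified by reversed-phase UPLC at 290 nm against a 7-point calibration (1–100 μM). Mean of two independent experiments, in μM.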

[4] = molecular target: T1, Potassium voltage-gated channel subfamily A member 3; assay: Inhibition of human Kv1.3 expressed in mouse LTK- cells by manual patch clamp electrophysiological recording; format: cell-based
Procedure, shortened: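 Mouse Ltk⁻ fibroblasts in DMEM/10% horse serum transiently transfected with hKv1.3 plasmid plus eGFP marker, and recorded 24 h later. Whole-cell patch clamp at 20–23 °C. Compounds diluted from DMSO stocks with final DMSO ≤0.1%, with 0.1% DMSO as vehicle control. Normalized current plotted against concentration and fitted with the Hill equation for IC50; mean ± SEM, n = cells.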

T-cell [5] = assay: Inhibition of anti-CD3 stimulated human T cell proliferation incubated for 15 to 30 mins in presence of IL-2 by 3H-thymidine uptake assay; format: functional, cell-based
[6] = molecular target: T1, Potassium voltage-gated channel subfamily A member 3; assay: Inhibition of Kv1.3 (unknown origin) expressed in CHO cells incubated for 10 mins by 86Rb+ efflux assay; format: cell-based
[7] = molecular target: T1, Potassium voltage-gated channel subfamily A member 3; assay: Inhibition of Kv1.3 in human T-lymphocyte by electrophysiology recordings; format: cell-based; procedure, shortened: as §1
[8] = Aqueous solubility of compound in DMEM; format: physicochemical
[9] = Aqueous solubility of compound; format: physicochemical; conditions: buffer; procedure, shortened: as §2
[10] = molecular target: T1, Potassium voltage-gated channel subfamily A member 3; assay: Inhibition of Kv1.3 (unknown origin) expressed in Xenopus laevis Oocyte cell membrane by Electrophysiology recording; format: cell membranes
[11] = molecular target: T1, Potassium voltage-gated channel subfamily A member 3; assay: Inhibition of human Kv1.3 expressed in PHA-activated T-lymphocyte cells assessed as outward current at 1 uM incubated for 1 min by patch clamp electrophysiology method (reference value: 769.2 +/- 199.2 pA); format: cell-based
Procedure, shortened: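 Human PBMCs isolated by Ficoll gradient with red-cell lysis, seeded at 1.5 × 10⁶ cells/mL in RPMI with 10% heat-inactivated serum and 2 mM L-glutamine, then stimulated 5 days with PHA-L 240 ng/mL. Whole-cell patch clamp used a bath of (mM) 130 NaCl, 5 KCl, 10 HEPES, pH 7.4 and a pipette of 140 KF, 11 EGTA, pH 7.2. Large cells were selected, and cells with currents ≤500–600 pA were discarded. Outward current was leak-subtracted and compared to control by paired t-test.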

hERG (KCNH2) = hERG (KCNH2) (Homo sapiens, UniProt Q12809); assay: Inhibition of hERG overexpressed in HEK293 cells at 5 uM relative to control; format: toxicity, cell-based; conditions: HEK293 cells overexpressing hERG
T-cell [12] = assay: Induction of cell cycle arrest at G0/G1 phase in human PBMC derived PHA-activated T-lymphocytes assessed as reduction S phase cells at 30 uM measured after 5 days by flow cytometric analysis; format: functional, cell-based; conditions: time 5.0 day
Procedure, shortened: (§3)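 PHA-activated PBMC exposed to compounds (30 μM) for 5 days in RPMI/10% heat-inactivated calf serum/2 mM L-glutamine, scraped off and incubated 1 h at 4 °C in the dark. Cell cycle read by flow cytometry and scored as G0/G1 versus cycling (S+G2/M) percentage. Mean ± SD of 3 experiments; unpaired t-test against untreated cells.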

T-cell line [13] = assay: Cytotoxicity against human PBMC derived PHA-activated T-lymphocytes assessed as effect on total cell number at 30 uM incubated for 5 days by bright-field microscopic analysis; format: toxicity, cell-based; conditions: 120 h, time 5 day
Procedure, shortened: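 Ficoll-purified PBMC at 1.5 × 10⁶ cells/mL in RPMI/10% heat-inactivated serum/2 mM L-glutamine, stimulated with PHA-L 240 ng/mL and exposed to compounds (30 μM) for 5 days. Cells then counted to give total cell number.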

T-cell line [14] = assay: Cytotoxicity against human PBMC derived PHA-activated T-lymphocytes assessed as effect on cell viability by trypan blue staining based analysis; format: toxicity; conditions: 30 µM
Procedure, shortened: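 PBMC purified by Ficoll gradient with red-cell lysis, seeded at 1.5 × 10⁶ cells/mL in RPMI with 10% heat-inactivated serum and 2 mM L-glutamine. Activated with PHA-L 240 ng/mL alongside compounds at 30 μM. Viability of treated versus untreated cells judged by trypan blue staining.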

T-cell [15] = assay: Inhibition of human PBMC derived PHA-activated T-lymphocytes activation assessed as inhibition of colony formation by measuring reduction in colony forming units at 30 uM incubated for 5 days by bright-field microscopic analysis; format: functional, cell-based; conditions: time 5.0 day
Procedure, shortened: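 PBMC at 1.5 × 10⁶ cells/mL treated with compounds (30 μM) together with PHA-L (240 ng/mL) for 5 days in RPMI with 10% heat-inactivated bovine calf serum and 2 mM L-glutamine. After medium removal, wells imaged by bright-field microscopy at 2× and colonies (CFU) counted. Mean ± SD of 3 experiments.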

[16] = molecular target: T1, Potassium voltage-gated channel subfamily A member 3; assay: Inhibition of Kv1.3 in human PBMC derived PHA-activated T-lymphocytes assessed as reduction in intracellular calcium level at 5 uM incubated for 2 hrs by Fluo-4 Ca2+ based flow cytometric analysis; format: cell-based; conditions: T-lymphocyte
Procedure, shortened: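 PBMC activated 5 days with PHA, then given compounds at 5 μM for 2 h. Scraped and loaded with Fluo-4 (2 μM) plus anti-CD3-APC at 37 °C for 1 h, washed, and held 30 min at 37 °C with compound (5 μM) before flow cytometry. Fluo-4 MFI of the CD3⁺ gate, 3 replicates, normalized to untreated control; n = 4.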

[17] = molecular target: T1, Potassium voltage-gated channel subfamily A member 3; assay: Inhibition of Kv1.3 (unknown origin) expressed in PBMC derived PHA-activated T-lymphocyte cells incubated for 5 days by manual patch clamp method; format: cell-based; procedure, shortened: as §1
T-cell [18] = assay: Induction of cell cycle arrest at G0/G1 phase in human PBMC derived PHA-activated T-lymphocytes assessed as reduction G2/M phase cells at 30 uM measured after 5 days by flow cytometric analysis; format: functional, cell-based; conditions: time 5.0 day; procedure, shortened: as §3

Sequence of hERG (KCNH2) (Q12809 whole entry): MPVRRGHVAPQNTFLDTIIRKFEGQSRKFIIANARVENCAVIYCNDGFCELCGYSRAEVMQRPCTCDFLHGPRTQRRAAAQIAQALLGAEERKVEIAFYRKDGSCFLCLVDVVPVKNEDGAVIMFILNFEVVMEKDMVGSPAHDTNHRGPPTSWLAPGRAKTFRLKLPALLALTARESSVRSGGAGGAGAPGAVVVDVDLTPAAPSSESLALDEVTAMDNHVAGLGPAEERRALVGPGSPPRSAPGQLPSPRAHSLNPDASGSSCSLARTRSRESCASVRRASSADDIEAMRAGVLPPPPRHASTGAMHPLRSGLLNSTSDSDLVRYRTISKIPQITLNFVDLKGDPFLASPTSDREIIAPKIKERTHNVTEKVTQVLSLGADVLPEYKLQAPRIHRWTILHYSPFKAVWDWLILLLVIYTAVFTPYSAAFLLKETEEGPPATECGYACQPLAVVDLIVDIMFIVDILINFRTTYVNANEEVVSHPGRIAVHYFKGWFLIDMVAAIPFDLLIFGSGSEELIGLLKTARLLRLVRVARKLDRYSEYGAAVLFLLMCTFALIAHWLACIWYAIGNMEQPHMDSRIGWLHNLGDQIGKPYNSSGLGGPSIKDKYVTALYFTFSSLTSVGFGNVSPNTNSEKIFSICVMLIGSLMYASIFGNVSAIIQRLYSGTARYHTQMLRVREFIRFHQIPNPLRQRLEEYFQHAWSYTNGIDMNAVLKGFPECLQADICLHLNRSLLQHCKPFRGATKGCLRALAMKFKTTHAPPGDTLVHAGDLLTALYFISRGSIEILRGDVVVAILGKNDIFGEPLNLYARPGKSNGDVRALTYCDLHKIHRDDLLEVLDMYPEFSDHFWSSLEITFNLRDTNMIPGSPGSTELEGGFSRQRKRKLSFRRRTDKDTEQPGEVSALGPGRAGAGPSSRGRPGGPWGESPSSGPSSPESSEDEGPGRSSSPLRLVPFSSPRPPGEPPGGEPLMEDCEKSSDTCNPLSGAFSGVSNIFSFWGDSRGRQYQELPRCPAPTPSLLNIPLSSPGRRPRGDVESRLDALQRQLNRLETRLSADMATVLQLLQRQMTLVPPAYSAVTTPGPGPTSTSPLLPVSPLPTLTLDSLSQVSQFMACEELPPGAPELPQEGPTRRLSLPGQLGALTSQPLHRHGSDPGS
T1 sequence (P22001 whole entry): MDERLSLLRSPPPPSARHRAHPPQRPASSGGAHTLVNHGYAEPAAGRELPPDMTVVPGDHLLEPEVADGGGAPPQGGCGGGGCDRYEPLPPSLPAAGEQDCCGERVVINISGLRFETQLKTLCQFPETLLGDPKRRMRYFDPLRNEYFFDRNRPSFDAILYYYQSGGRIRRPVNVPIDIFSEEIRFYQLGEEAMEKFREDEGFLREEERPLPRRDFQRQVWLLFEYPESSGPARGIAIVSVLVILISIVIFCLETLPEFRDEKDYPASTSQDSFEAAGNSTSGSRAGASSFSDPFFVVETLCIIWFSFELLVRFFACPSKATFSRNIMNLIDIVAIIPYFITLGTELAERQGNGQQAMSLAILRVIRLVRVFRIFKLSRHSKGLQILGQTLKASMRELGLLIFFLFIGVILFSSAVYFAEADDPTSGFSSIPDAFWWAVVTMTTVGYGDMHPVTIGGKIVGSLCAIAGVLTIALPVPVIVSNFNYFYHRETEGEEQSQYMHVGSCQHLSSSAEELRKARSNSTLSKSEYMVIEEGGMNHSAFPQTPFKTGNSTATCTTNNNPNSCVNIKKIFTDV

SMILES	inhibition [1]	inhibition [2] [%]	other results
COc1ccccc1C(=O)NCC1(c2ccsc2)CCC(=O)CC1	Active	97	solubility thermodynamic at 24 h [3]: 400 µM (≈ 137 µg/mL); IC50 [4]: 800 nM
COc1ccccc1C(=O)NC[C@]1(c2ccsc2)CC[C@@H](O)CC1	Active	78.5	
COc1ccc(C)cc1C(=O)NCC1(c2cccs2)CCC(=O)CC1	Active	23.3	
COc1cc(C)ccc1C(=O)NCC1(c2cccs2)CCC(=O)CC1	Active	85.6	
COc1ccc(F)cc1C(=O)NCC1(c2cccs2)CCC(=O)CC1	Active	39.1	
COc1ccccc1C(=O)NC[C@]1(c2cccs2)CC[C@@H](O)CC1	Active	38.5	
O=C1CCC(CNC(=O)c2ccoc2)(c2cccs2)CC1	Active	55.3	
COc1ccccc1C(=O)NCC1(c2cccs2)CCC(=O)CC1	Active	95.1	solubility thermodynamic at 24 h [3]: 210 µM (≈ 72.1 µg/mL); IC50 [4]: 1130 nM
COc1ccccc1C(=O)NC[C@]1(c2ccsc2)CC[C@H](N)CC1	Active	6.46	
COc1ccccc1C(=O)NCC1(c2ccccc2)CCC(=O)CC1	Active	87.5	IC50 (T-cell [5]): 1000 nM; IC50 [6]: 260 nM; IC50 [7]: 310 nM
COc1ccc(F)cc1C(=O)NC[C@]1(c2cccs2)CC[C@H](O)CC1	Active	66.4	
CNC(=O)O[C@H]1CC[C@](CNC(=O)c2ccccc2OC)(c2cccs2)CC1	Active	94.7	IC50 [4]: 180 nM
O=c1ccc2c(OCCCCOc3ccc(O)cc3)c3ccoc3cc2o1			solubility [8]: 0.6 µM (≈ 0.22 µg/mL)
O=c1ccc2c(OCCCCOc3ccccc3)c3ccoc3cc2o1			solubility [9]: < 1000 µg/mL
COc1ccccc1C(=O)NC[C@]1(c2ccsc2)CC[C@@H](N)CC1	Active	0.65	
COc1ccccc1C(=O)NCC1(c2ccsc2)CCCC1			IC50 [10]: 17400 nM

SMILES	inhibition [1]	inhibition [2] [%]	other results
Clc1ccccc1C(c1ccccc1)(c1ccccc1)n1cccn1			Activity [11]: 173 pA
O=C(NC[C@]1(c2cccs2)CC[C@H](O)CC1)c1ccoc1	Active	65.7	
O=C(NC[C@]1(c2cccs2)CC[C@@H](O)CC1)c1ccoc1	Active	0	inhibition at 5 µM (hERG (KCNH2)): 21%
COc1ccccc1C(=O)NC[C@]1(c2ccsc2)CC[C@H](O)CC1	Active	97.6	Activity (T-cell [12]): Active; Activity (T-cell line [13]): Non-Toxic; Activity (T-cell line [14]): Non-Toxic; inhibition (T-cell [15]): Active; inhibition [16]: inactive; solubility thermodynamic at 24 h [3]: 72 µM (≈ 24.9 µg/mL); IC50 [17]: 56.8 nM; inhibition at 5 µM (hERG (KCNH2)): 15%; Activity (T-cell [18]): Active; IC50 [4]: 450 nM
CCCNC(=O)O[C@H]1CC[C@](CNC(=O)c2ccccc2OC)(c2ccccc2)CC1	Active	40.5	
CNC(=O)O[C@H]1CC[C@](CNC(=O)c2ccccc2OC)(c2ccsc2)CC1	Active	79.6	
COCCCNC(=O)O[C@H]1CC[C@](CNC(=O)c2ccccc2OC)(c2ccsc2)CC1	Active	94.5	IC50 [4]: 670 nM
COCCCNC(=O)O[C@H]1CC[C@](CNC(=O)c2ccccc2OC)(c2cccs2)CC1	Active	91.6	IC50 [4]: 850 nM
COc1ccc(F)cc1C(=O)NC[C@]1(c2cccs2)CC[C@@H](O)CC1	Active	54.9	
C=CCNC(=O)O[C@H]1CC[C@@](CNC(=O)c2ccccc2OC)(c2ccsc2)CC1	Active	36.2	IC50 [17]: 37.2 nM
CNC(=O)O[C@H]1CC[C@@](CNC(=O)c2ccccc2OC)(c2ccsc2)CC1	Active	93	inhibition at 5 µM (hERG (KCNH2)): 19%; IC50 [4]: 170 nM
CCCNC(=O)O[C@H]1CC[C@](CNC(=O)c2ccccc2OC)(c2ccsc2)CC1	Active	25.5	
CNC(=O)O[C@H]1CC[C@@](CNC(=O)c2ccccc2OC)(c2cccs2)CC1	Active	93.8	IC50 [4]: 470 nM
COc1ccccc1C(=O)NC[C@]1(c2cccs2)CC[C@H](O)CC1	Active	90.9	IC50 [4]: 250 nM
CCCNC(=O)O[C@H]1CC[C@@](CNC(=O)c2ccccc2OC)(c2ccccc2)CC1	Active	87.3	IC50 (T-cell [5]): 340 nM
